Assay results as given in ChEMBL document CHEMBL1159028, “Antimicrobial agents from Licaria puchuri-major and their synergistic effect with polygodial” (1992).
Values after ≈ are worked out from the molar mass of the structure shown.

Assays:
Format in all cases: functional
[1] = system: Bacillus subtilis; test: Antimicrobial activity against Bacillus subtilis ATCC 9372 after 2 days by twofold serial broth dilution method; settings: ATCC 9372, 48 h
In short: (§1)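 ATCC strains were revived from freeze-dried stock, then grown in medium of 0.8% nutrient broth, 0.5% yeast extract and 0.1% glucose. Twofold serial broth dilution used compound in DMF (1% DMF final), with a top concentration of 800 µg/ml. Cultures were stationary for 2 days, and growth was read as turbidity at OD 660 nm. MIC was the lowest concentration with no growth.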

[2] = system: Corynebacterium ammoniagenes; test: Antimicrobial activity against Brevibacterium ammoniagenes ATCC 6872 after 2 days by twofold serial broth dilution method; settings: ATCC 6872, 48 h; in short: as §1
[3] = system: Cutibacterium acnes; test: Antimicrobial activity against Propionibacterium acnes ATCC 11827 after 2 days by twofold serial broth dilution method; settings: ATCC 11827, 48 h; in short: as §1
[4] = system: Staphylococcus aureus; test: Antimicrobial activity against Staphylococcus aureus ATCC 12598 after 2 days by twofold serial broth dilution method; settings: ATCC 12598, 48 h; in short: as §1
[5] = system: Streptococcus mutans; test: Antimicrobial activity against Streptococcus mutans ATCC 25175 after 2 days by twofold serial broth dilution method; settings: ATCC 25175, 48 h
In short: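 ATCC strain grown in 3.7% brain heart infusion broth. Twofold serial broth dilution used compound dissolved in DMF (1% DMF final), with a top concentration of 800 µg/ml. After 2 days of stationary culture, growth was read as turbidity at OD 660 nm. MIC was the lowest concentration with no growth.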

[6] = system: Escherichia coli; test: Antimicrobial activity against Escherichia coli ATCC 9637 after 2 days by twofold serial broth dilution method; settings: ATCC 9637, 48 h; in short: as §1
[7] = system: Pseudomonas aeruginosa; test: Antimicrobial activity against Pseudomonas aeruginosa ATCC 10145 after 2 days by twofold serial broth dilution method; settings: ATCC 10145, 48 h; in short: as §1
[8] = system: Klebsiella aerogenes; test: Antimicrobial activity against Enterobacter aerogenes ATCC 13048 after 2 days by twofold serial broth dilution method; settings: ATCC 13048, 48 h; in short: as §1
[9] = system: Saccharomyces cerevisiae; test: Antimicrobial activity against Saccharomyces cerevisiae ATCC 7754 after 2 days by twofold serial broth dilution method; settings: ATCC 7754, 48 h
In short: (§2)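 Yeasts were grown in 2.5% malt extract broth. Twofold serial broth dilution used compound in DMF (1% DMF final), with a top concentration of 800 µg/ml. After 2 days of stationary culture, turbidity was read at OD 660 nm. MIC was the lowest concentration with no growth. Checkerboard combinations with polygodial were tested at least twice per fungus.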

[10] = system: Cyberlindnera jadinii; test: Antimicrobial activity against Candida utilis ATCC 9226 after 2 days by twofold serial broth dilution method; settings: Williopsis jadinii, ATCC 9226, 48 h; in short: as §2
[11] = system: Malassezia furfur; test: Antimicrobial activity against Pityrosporum ovale ATCC 14521 by twofold serial broth dilution method
In short: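 Medium: 1% bactopeptone, 0.5% yeast extract, 1% glucose and 0.1% corn oil. Twofold broth dilution used compound in DMF (1% final), with a top concentration of 800 µg/ml. Culture was stationary for 2 days, and growth was scored visually. MIC was the lowest concentration without growth. Checkerboard combinations with polygodial were tested at least twice.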

[12] = system: Penicillium chrysogenum; test: Antimicrobial activity against Penicillium chrysogenum ATCC 10106 after 5 days by twofold serial broth dilution method; settings: ATCC 10106, 120 h
In short: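 Mould was grown in 2.5% malt extract broth with shaking. Compound in DMF (1% final) was serially diluted twofold, to a maximum of 800 µg/ml. Growth was judged by eye after 5 days. MIC was the lowest concentration showing no growth.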

Row | Structure (SMILES) | MIC [1] [µg/mL] | MIC [2] [µg/mL] | MIC [3] [µg/mL] | MIC [4] [µg/mL] | MIC [5] [µg/mL] | MIC [6] [µg/mL] | MIC [7] [µg/mL] | MIC [8] [µg/mL] | MIC [9] [µg/mL] | MIC [10] [µg/mL] | MIC [11] [µg/mL] | MIC [12] [µg/mL]
1 | C=C1CC/C=C(/C)CC[C@@H]2[C@@H]1CC2(C)C [CARYOPHYLLENE] | 50 (≈ 0.245 mM) | 100 (≈ 0.489 mM) | 6.25 (≈ 0.0306 mM) | > 800 | > 800 | > 800 | > 800 | > 800 | > 800 | > 800 | > 800 | > 800
2 | C/C=C/c1ccc(OC)cc1 [ANETHOLE] | 400 (≈ 2.7 mM) | 200 (≈ 1.35 mM) | 100 (≈ 0.675 mM) | > 800 | 200 (≈ 1.35 mM) | 200 (≈ 1.35 mM) | > 800 | > 800 | 200 (≈ 1.35 mM) | 200 (≈ 1.35 mM) | 100 (≈ 0.675 mM) | > 800
3 | C=C(C)[C@H]1CC=C(C)CC1 [D-LIMONENE] | 800 (≈ 5.87 mM) | > 800 | 50 (≈ 0.367 mM) | > 800 | 100 (≈ 0.734 mM) | > 800 | > 800 | > 800 | 50 (≈ 0.367 mM) | 200 (≈ 1.47 mM) | 200 (≈ 1.47 mM) | > 800
4 | CC1(C)CCC[C@]2(C)[C@@H](C=O)C(C=O)=CC[C@@H]12 [POLYGODIAL] |  |  |  |  |  |  |  |  | 3.13 (≈ 0.0134 mM) | 6.25 (≈ 0.0267 mM) | 50 (≈ 0.213 mM) | 
5 | CCCCCCCCCCCC(=O)O [DODECANOATE] | > 800 | > 800 | 50 (≈ 0.25 mM) | > 800 | > 800 | > 800 | > 800 | > 800 | > 800 | > 800 | > 800 | > 800
6 | C=CCc1ccc(OC)c(OC)c1 [METHYLEUGENOL] | 800 (≈ 4.49 mM) | 800 (≈ 4.49 mM) | 200 (≈ 1.12 mM) | 800 (≈ 4.49 mM) | 400 (≈ 2.24 mM) | 800 (≈ 4.49 mM) | > 800 | > 800 | 800 (≈ 4.49 mM) | 800 (≈ 4.49 mM) | 200 (≈ 1.12 mM) | 800 (≈ 4.49 mM)
7 | C=CCc1ccc2c(c1)OCO2 [SAFROLE] | 400 (≈ 2.47 mM) | > 800 | 50 (≈ 0.308 mM) | > 800 | 100 (≈ 0.617 mM) | 400 (≈ 2.47 mM) | > 800 | > 800 | 200 (≈ 1.23 mM) | 200 (≈ 1.23 mM) | 100 (≈ 0.617 mM) | > 800
8 | C=CC(C)(O)CCC=C(C)C (centres undefined) [LINALOOL] | 800 (≈ 5.19 mM) | 800 (≈ 5.19 mM) | 200 (≈ 1.3 mM) | > 800 | 400 (≈ 2.59 mM) | > 800 | > 800 | > 800 | 800 (≈ 5.19 mM) | 400 (≈ 2.59 mM) | 400 (≈ 2.59 mM) | 800 (≈ 5.19 mM)
9 | CC12CCC(CC1)C(C)(C)O2 [EUCALYPTOL] | > 800 | > 800 | 800 (≈ 5.19 mM) | > 800 | > 800 | > 800 | > 800 | > 800 | > 800 | > 800 | > 800 | > 800
10 | CC1=CCC(O)(C(C)C)CC1 (centres undefined) [TERPINEOL] | > 800 | > 800 | 800 (≈ 5.19 mM) | > 800 | > 800 | > 800 | > 800 | > 800 | 800 (≈ 5.19 mM) | 800 (≈ 5.19 mM) | 100 (≈ 0.648 mM) | 800 (≈ 5.19 mM)
11 | C=CCc1ccc(O)c(OC)c1 [EUGENOL] | 400 (≈ 2.44 mM) | 800 (≈ 4.87 mM) | 50 (≈ 0.304 mM) | 800 (≈ 4.87 mM) | 400 (≈ 2.44 mM) | 400 (≈ 2.44 mM) | > 800 | > 800 | 800 (≈ 4.87 mM) | 800 (≈ 4.87 mM) | 100 (≈ 0.609 mM) | 200 (≈ 1.22 mM)
12 | CC(C)=CCC/C(C)=C/CO [GERANIOL] | 400 (≈ 2.59 mM) | 400 (≈ 2.59 mM) | 200 (≈ 1.3 mM) | 800 (≈ 5.19 mM) | 200 (≈ 1.3 mM) | 800 (≈ 5.19 mM) | > 800 | > 800 | 400 (≈ 2.59 mM) | 400 (≈ 2.59 mM) | 100 (≈ 0.648 mM) | 200 (≈ 1.3 mM)
13 | CC1=CCC(C(C)C)=CC1 [GAMMA-TERPINENE] | > 800 | > 800 | 50 (≈ 0.367 mM) | > 800 | 100 (≈ 0.734 mM) | > 800 | > 800 | > 800 | 50 (≈ 0.367 mM) | 100 (≈ 0.734 mM) | 800 (≈ 5.87 mM) | > 800
14 | CC1=CC[C@@H](C(C)(C)O)CC1 [ALPHA-TERPINEOL] | 800 (≈ 5.19 mM) | > 800 | 100 (≈ 0.648 mM) | > 800 | 400 (≈ 2.59 mM) | 800 (≈ 5.19 mM) | > 800 | > 800 | 800 (≈ 5.19 mM) | 800 (≈ 5.19 mM) | 400 (≈ 2.59 mM) | 400 (≈ 2.59 mM)
